From PubChem
MC4R ag barr: human MC4R agonism via beta-arrestin. activation, % at 8.9 µM. actives 0.98% (n = 360,000). U2OS MC4R beta-arrestin complementation, luminescence; percent of melanotan II response, DMSO zero. P32245;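 active means activation above a per-plate cutoff, the mean activation of sample wells on that plate plus 3 SD, cut at about 8% in these data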
Target sequence (P32245 whole entry, looked up): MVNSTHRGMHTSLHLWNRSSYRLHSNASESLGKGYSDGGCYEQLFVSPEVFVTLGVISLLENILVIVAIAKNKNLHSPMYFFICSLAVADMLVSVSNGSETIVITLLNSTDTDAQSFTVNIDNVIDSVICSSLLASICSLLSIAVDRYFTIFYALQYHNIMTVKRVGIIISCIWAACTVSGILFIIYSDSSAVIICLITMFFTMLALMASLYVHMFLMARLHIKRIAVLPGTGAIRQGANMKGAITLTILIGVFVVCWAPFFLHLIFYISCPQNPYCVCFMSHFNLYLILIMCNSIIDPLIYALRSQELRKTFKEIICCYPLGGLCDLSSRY
MC4R antag cAMP: antagonists of human melanocortin 4 receptor (MC4R) | P32245 | MC4R-expressing cells, MTII-stimulated cAMP, LANCE TR-FRET | inhibition, % at 6.5 µM | actives 0.48% (n = 360,000);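 active means inhibition above its plate's cutoff, the mean of tested wells on that plate plus 3 SD, cut at about 29% in these data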
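Assay system: human MC4R-expressing U2OS cells; reagent: Melanotan II stimulation of cells; dosing: 6.5 µM single dose; timing: compound 30 min, challenge 1 h, detection 1 h; signal: TR-FRET cAMP assay; replicates: one well per compound, no replicates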
ABHD5-PLIN5 inh: ABHD5-PLIN5 protein interaction inhibition | inhibition, % at 4 µM | actives 0.78% (n = 360,000) | Split G. princeps luciferase complementation, luminescence, 4 h | Q00G26+Q8WTS1;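 active means inhibition above the mean inhibition across every tested compound plus 3 SD, cut at about 22% in these data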
B2AR ag: activates human beta-2 adrenergic receptor causing internalization; AID 504454; actives 0.43% (n = 340,000); response, % (concentration not given with the values); P07550; Am2.2-beta2AR cells, FAP receptor internalization, flow cytometry;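 active means response above a set limit, near 3 SD of response in nonfluorescent compounds, cut at about 42% in these data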
PfGluPho inh: PfG6PD (Plasmodium falciparum) enzyme inhibition; inhibition, % at 20 µM; PfGluPho enzyme, NADPH resazurin-diaphorase fluorescence; actives 0.78% (n = 350,000);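 active means inhibition reaching at least a set limit at 20 µM in the primary screen, cut at about 59% in these data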
PfG6PD confirm: confirmation of Plasmodium falciparum G6PD inhibitors; shares compounds with PfGluPho inh; recombinant PfGluPho, NADPH-diaphorase-resazurin fluorescence; inhibition, % at 20 µM; actives 34% (n = 2,400); AID 504753;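 active means inhibition of at least 50% at 20 µM in any single replicate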
Diaph ctr 10uM: inhibits diaphorase or oxidizes, flagging false PfG6PD hits; shares compounds with PfGluPho inh; diaphorase-coupled resazurin reduction, fluorescence, NADPH 10 uM; inhibition, % at 20 µM; actives 39% (n = 820); AID 504862;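 active means average inhibition reaching 50% or more with the compound at 20 µM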;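 further: resorufin red fluorescence formed as diaphorase reduces resazurin using NADPH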
Diaph ctr 30uM: counter-screen for P. falciparum G6PD inhibitors: diaphorase inhibitors, oxidizers; shares compounds with PfGluPho inh; Diaphorase/resazurin coupled assay, resorufin fluorescence, 30 uM NADPH; inhibition, % at 20 µM; actives 29% (n = 820);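 active means inhibition averaging 50% or more, tested at 20 µM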
Hits are given with their value; . = inactive; / = no result given. Sampled rows, rich in hits. Any-hit rate of the full collection: about 3%.

SMILES	MC4R ag barr	MC4R antag cAMP	ABHD5-PLIN5 inh	B2AR ag	PfGluPho inh	PfG6PD confirm	others
Cc1ccc(-c2csc(NC(=O)C[n+]3cc(-c4ccccc4)n4c3CCC4)n2)cc1	.	.	.	.	.	/
CCOC(=O)c1c(N)sn(-c2ccccc2C)c1=S	.	.	.	.	73	.
Cn1nc(-c2ccccn2)nc2c(=O)n(C)c(=O)nc1-2	.	.	.	74	113	89	Diaph ctr 10uM=98;Diaph ctr 30uM=103
N#CC1=C2SCN(Cc3ccco3)CN2C(=O)CC1c1cccc2ccccc12 (centres undefined)	.	.	.	.	63	.
N#CC1=C2SCN(Cc3ccco3)CN2C(=O)CC1c1ccccc1F (centres undefined)	.	.	.	.	67	.
COc1ccc(NC(=O)N(C)C[C@H]2Oc3ccc(NC(=O)c4ccncc4)cc3C(=O)N([C@H](C)CO)C[C@@H]2C)cc1	.	.	.	.	.	/
Cc1ccc2c(CC(=O)Nc3ccc(F)c(S(=O)(=O)N4CCOCC4)c3)coc2c1	.	.	.	.	.	/
O=C1S/C(=C\c2ccc(N3CCOCC3)o2)C(=O)N1Cc1c(F)cccc1Cl	.	.	.	.	75	.
COCCn1c(C)cc(/C=C2/SC(=O)N(CC(=O)N3CCCC3)C2=O)c1C	.	.	.	.	.	/
CCN(CC)c1ccc(NC(=O)COc2ccccc2C)cc1S(=O)(=O)Nc1ccccc1OC	.	.	.	.	61	.
CCOC(=O)c1c(C)[nH]c(C(=O)COC(=O)/C=C/c2ccc(O)c(OC)c2)c1C	.	.	.	.	.	/
O=C(Nc1ccc(N2CCCC2)c(Cl)c1)c1ccc2c(c1)OCCO2	.	.	.	.	67	.
Cc1cc(C)c2[nH]c(C(=O)Nc3ccc4c(c3)OCO4)cc2c1	.	.	.	.	61	.
c1ccc2c(c1)c1c(c3ccccc32)CN2CCCC2C1 (centres undefined)	.	.	.	.	65	.
COC(=O)c1sc2nc(CSc3ccc(Br)cc3)[nH]c(=O)c2c1C	.	.	.	.	.	/
Cc1nn(Cc2ccccc2Cl)c(C)c1C(=O)NCc1ccco1	.	.	.	.	.	/
CC(=O)Oc1cc2c3c(c1)/C(=C1/SC(=S)NC1=O)C(=O)N3C(C)(C)C=C2C	.	.	.	.	80	.
Cc1nnc(N/N=C\c2ccc(-c3ccccc3[N+](=O)[O-])o2)n1N	.	.	.	.	82	.
Cc1ccc(C)c(N2CCN(C(=O)COc3cc(=O)n(C)c4ccccc34)CC2)c1	.	.	.	.	.	/
CCn1c(C)nc2cc(C(=O)N/N=C/c3cccc(OC)c3O)ccc21	.	.	.	.	.	/
COC(=O)c1ccc(COC(=O)c2ccc(CS(=O)(=O)c3ccc(C)cc3)cc2)cc1	.	.	.	.	.	/
CCc1[nH]c(=O)c(C#N)c2c1CCCC2	.	.	.	.	.	/
Cc1cccc(NC(=O)CSc2nnc(-c3ccco3)c(-c3ccco3)n2)c1C	.	.	.	.	61	.
Cc1cccn2c(=O)c3cc(C(=O)NCC4CCCO4)c(=N)n(Cc4cccnc4)c3nc12 (centres undefined)	.	.	.	.	.	/
CC(NC(=O)CN1C(=O)NC2(CCCC2)C1=O)c1ccc(Cl)cc1Cl (centres undefined)	.	.	.	.	.	/
SMILES	MC4R ag barr	MC4R antag cAMP	ABHD5-PLIN5 inh	B2AR ag	PfGluPho inh	PfG6PD confirm	others
CCN(CC)c1ccc(NC(=O)c2ccc(=O)[nH]c2)cc1S(=O)(=O)Nc1ccccc1OC	.	.	.	.	62	.
Nc1ccc(Cc2ccc(N)c(O)c2)cc1O	.	.	.	.	72	.
CCCC(=O)Nc1sc2c(c1C(=O)Nc1ccccn1)CCCC2	.	.	.	.	.	/
Cc1nn(-c2ccc(Cl)cc2)c(=O)c2ccccc12	.	.	.	.	.	/
COc1ccc(C2CC(=O)N3CN(c4ccc(C)c(Cl)c4)CSC3=C2C#N)cc1OC (centres undefined)	.	.	.	.	59	.
CCOc1ccccc1N1CSC2=C(C#N)C(c3c(OC)ccc4ccccc34)CC(=O)N2C1 (centres undefined)	.	.	.	.	74	.
COc1ccc(NS(=O)(=O)c2ccc(N3CCCC3)c(NC(=S)Nc3ccc(SC(F)F)cc3)c2)cc1	.	.	.	.	69	.
CCc1[nH]c(=S)c(C#N)c2c1CCCC2	.	.	.	.	66	.
Cc1ccc(S(=O)(=O)N2CCC(C(=O)NNC(=O)C3CC3)CC2)cc1Cl	.	.	.	.	.	/
CC(Sc1nnc(NC2CC2)s1)C(=O)Nc1ccc(N2CCOCC2)cc1 (centres undefined)	.	.	.	.	.	/
COc1ccc(NCC(=O)N/N=C/c2cc([N+](=O)[O-])ccc2N2CCCC2)cc1	.	.	.	.	.	/
O=C(CNC(=O)c1ccc(Cl)cc1Cl)OCc1ccccc1	.	.	.	.	.	/
COc1cc(NCCCn2ccc(NC(=O)OCc3ccccc3)nc2=O)cc(OC)c1OC	.	.	.	.	80	74	Diaph ctr 10uM=.;Diaph ctr 30uM=.
Nc1cccnc1S(=O)(=O)c1ccccc1	.	.	.	.	.	/
CC(C)n1cnc2c(NCc3ccccc3)cc(N[C@H](C)CO)cc21	.	.	.	.	67	.
O=C(Nc1ccc(N2CCOCC2)c(Cl)c1)c1ccc(Cl)cc1	.	.	.	.	100	61	Diaph ctr 10uM=51;Diaph ctr 30uM=.
CCN(CC)CCN(C(=O)CCS(=O)(=O)c1ccccc1)c1nc2cc3c(cc2s1)OCO3	.	.	.	.	.	/
Cn1c(-c2ccc(Cl)nc2)nc2cc(Cl)ccc21	.	.	.	.	.	.
Cc1ccc(-c2cc(C(=O)Nc3cnn(C45CC6CC(CC(C6)C4)C5)c3)no2)cc1	.	.	.	.	.	/
COCCCn1c(=O)/c(=C\c2ccccc2OC(F)F)s/c1=C(/C#N)C(N)=O	.	.	.	.	.	/
COC(=O)c1ccc(C(=O)OC)c(NC(=O)C2CC(=O)N(C3CCCC3)C2)c1 (centres undefined)	.	.	.	.	.	/
COc1cc(-c2cc(NC(C)=O)c3ncc(-c4ccccc4)n3c2)cc(OC)c1OC	.	.	.	/	/	/
O=C(CN1C(=O)S/C(=C\c2ccccc2)C1=O)NNC(=O)c1ccccc1O	.	.	.	.	.	/
Cc1ccc(-c2nnn(CC(=O)N(CC(=O)NC3CCCCC3)c3ccc(F)c(Cl)c3)n2)o1	.	.	.	.	.	/
COc1cc(NCCCn2cnc3c(OCc4ccccc4)ncnc32)cc(OC)c1OC	.	.	.	.	80	67	Diaph ctr 10uM=.;Diaph ctr 30uM=.
